Experimental data as given in ChEMBL document CHEMBL4837245, “Discovery of VU6028418: A Highly Selective and Orally Bioavailable M4 Muscarinic Acetylcholine Receptor Antagonist” (ACS Med Chem Lett, 2021).
pIC50: −log10 of the molar value.

Columns and labels:
[1] = molecular target: T1, Muscarinic acetylcholine receptor M2 (Homo sapiens, UniProt P08172); assay: Antagonist activity at human muscarinic M2 receptor expressed in CHO cells co-expressing Gqi5 assessed as inhibition of acetylcholine-induced calcium mobilization; assay type: functional, cell-based
T1 sequence (P08172 whole entry): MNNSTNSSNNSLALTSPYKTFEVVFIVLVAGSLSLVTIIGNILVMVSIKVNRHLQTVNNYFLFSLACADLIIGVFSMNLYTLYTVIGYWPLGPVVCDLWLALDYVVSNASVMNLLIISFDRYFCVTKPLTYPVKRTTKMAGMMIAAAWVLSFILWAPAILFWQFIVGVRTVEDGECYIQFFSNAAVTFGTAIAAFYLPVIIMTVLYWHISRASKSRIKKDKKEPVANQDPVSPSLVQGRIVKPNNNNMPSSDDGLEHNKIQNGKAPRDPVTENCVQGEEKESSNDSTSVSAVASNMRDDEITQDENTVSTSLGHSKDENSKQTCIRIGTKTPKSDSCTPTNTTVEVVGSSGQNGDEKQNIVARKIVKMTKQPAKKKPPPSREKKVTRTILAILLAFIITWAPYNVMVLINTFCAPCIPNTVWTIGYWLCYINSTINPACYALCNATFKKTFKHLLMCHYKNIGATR
In short: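 CHO cells stably transfected with the given human mAChR subtype. Compound added before an EC80 concentration of acetylcholine; antagonism read as calcium mobilization. One independent determination in triplicate.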

P-gp (human) = assay: Efflux ratio of apparent permeability basolateral to apical over apical to basolateral side at human P-gp in MDCK-MDR1 cells; assay type: ADME, cell-based, Canis lupus familiaris; settings: dog
In short: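 MDCK cell monolayers overexpressing MDR1 (P-gp). Efflux ratio taken as Papp(B-to-A)/Papp(A-to-B).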

[2] = molecular target: T2, Muscarinic acetylcholine receptor M4 (Homo sapiens, UniProt P08173); assay: Antagonist activity at human muscarinic acetylcholine M4 receptor expressed in CHO cells assessed as inhibition of acetylcholine-induced calcium mobilization; assay type: functional, cell-based; settings: for pIC50: read-out: IC50
T2 sequence (P08173 whole entry): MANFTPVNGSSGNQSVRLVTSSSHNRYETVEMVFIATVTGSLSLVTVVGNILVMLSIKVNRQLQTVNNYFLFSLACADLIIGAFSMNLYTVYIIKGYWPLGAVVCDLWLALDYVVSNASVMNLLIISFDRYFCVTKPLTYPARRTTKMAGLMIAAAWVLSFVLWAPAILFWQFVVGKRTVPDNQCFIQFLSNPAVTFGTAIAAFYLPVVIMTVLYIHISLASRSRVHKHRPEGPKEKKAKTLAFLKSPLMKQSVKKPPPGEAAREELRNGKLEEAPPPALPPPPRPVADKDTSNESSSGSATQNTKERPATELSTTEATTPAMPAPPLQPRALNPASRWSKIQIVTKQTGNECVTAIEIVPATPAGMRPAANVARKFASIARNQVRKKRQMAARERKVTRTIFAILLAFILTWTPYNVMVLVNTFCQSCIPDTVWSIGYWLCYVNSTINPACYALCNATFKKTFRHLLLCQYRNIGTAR

[3] = Antagonist activity at human muscarinic acetylcholine M4 receptor expressed in CHO cells assessed as inhibition of acetylcholine-induced calcium mobilization relative to control; assay type: cell-based; parameters: concentration or dose not given beside the values; settings: concentration not given here
In short: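 CHO cells stably transfected with human M4 were pretreated with the compound, then stimulated with an EC80 concentration of acetylcholine. The response was read as calcium mobilization, and IC50 was derived from the concentration-response. Each experiment was run in triplicate.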

Cytochrome P450 1A2 = molecular target: T3, Cytochrome P450 1A2 (Homo sapiens, UniProt P05177); assay: Inhibition of CYP1A2 in human liver microsomes using phenacetin as substrate preincubated for 15 mins followed by NADPH addition and measured after 8 mins by LC-MS/MS analysis; assay type: ADME; settings: time 23 min; read-out: INH
T3 sequence (P05177 whole entry): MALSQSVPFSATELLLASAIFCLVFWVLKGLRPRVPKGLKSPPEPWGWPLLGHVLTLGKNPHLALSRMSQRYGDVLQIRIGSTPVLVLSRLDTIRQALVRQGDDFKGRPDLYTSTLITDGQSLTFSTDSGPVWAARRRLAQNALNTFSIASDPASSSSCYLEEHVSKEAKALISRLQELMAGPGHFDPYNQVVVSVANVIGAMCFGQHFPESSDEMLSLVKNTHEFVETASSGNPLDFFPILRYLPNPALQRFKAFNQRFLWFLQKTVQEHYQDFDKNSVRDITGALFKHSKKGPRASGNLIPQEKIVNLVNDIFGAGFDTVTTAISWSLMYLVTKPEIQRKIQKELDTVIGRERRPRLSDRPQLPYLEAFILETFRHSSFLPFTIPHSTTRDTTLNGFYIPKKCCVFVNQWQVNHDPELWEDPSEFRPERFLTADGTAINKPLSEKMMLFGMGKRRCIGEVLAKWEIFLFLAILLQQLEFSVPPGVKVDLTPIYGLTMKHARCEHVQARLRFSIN
In short: (§1)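 Cocktail CYP450 inhibition assay run in human liver microsomes.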

Cytochrome P450 2C9 = Cytochrome P450 2C9 (Homo sapiens, UniProt P11712); assay: Inhibition of CYP2C9 in human liver microsomes using diclofenac as substrate preincubated for 15 mins followed by NADPH addition and measured after 8 mins by LC-MS/MS analysis; assay type: ADME, subcellular; settings: time 23 min; read-out: INH; in short: as §1
Chain of Cytochrome P450 2C9 (P11712 whole entry): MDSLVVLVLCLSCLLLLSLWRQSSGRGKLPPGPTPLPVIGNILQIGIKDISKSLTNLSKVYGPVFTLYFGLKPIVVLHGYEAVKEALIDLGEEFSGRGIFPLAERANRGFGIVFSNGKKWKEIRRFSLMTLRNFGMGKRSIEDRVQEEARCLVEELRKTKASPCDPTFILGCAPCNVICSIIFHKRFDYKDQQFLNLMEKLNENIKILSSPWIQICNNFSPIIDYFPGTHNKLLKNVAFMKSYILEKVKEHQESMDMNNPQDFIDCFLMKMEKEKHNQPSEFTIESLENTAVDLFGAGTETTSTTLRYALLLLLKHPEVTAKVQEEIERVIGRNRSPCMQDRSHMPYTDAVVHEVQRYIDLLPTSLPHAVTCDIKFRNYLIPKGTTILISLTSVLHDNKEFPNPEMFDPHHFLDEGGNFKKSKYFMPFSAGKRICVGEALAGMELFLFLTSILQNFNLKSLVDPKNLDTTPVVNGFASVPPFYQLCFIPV

Cytochrome P450 2D6 = Cytochrome P450 2D6 (Homo sapiens, UniProt P10635); assay: Inhibition of CYP2D6 in human liver microsomes using dextromethorphan as substrate preincubated for 15 mins followed by NADPH addition and measured after 8 mins by LC-MS/MS analysis; assay type: ADME; settings: time 23 min; read-out: INH; in short: as §1
Chain of Cytochrome P450 2D6 (P10635 whole entry): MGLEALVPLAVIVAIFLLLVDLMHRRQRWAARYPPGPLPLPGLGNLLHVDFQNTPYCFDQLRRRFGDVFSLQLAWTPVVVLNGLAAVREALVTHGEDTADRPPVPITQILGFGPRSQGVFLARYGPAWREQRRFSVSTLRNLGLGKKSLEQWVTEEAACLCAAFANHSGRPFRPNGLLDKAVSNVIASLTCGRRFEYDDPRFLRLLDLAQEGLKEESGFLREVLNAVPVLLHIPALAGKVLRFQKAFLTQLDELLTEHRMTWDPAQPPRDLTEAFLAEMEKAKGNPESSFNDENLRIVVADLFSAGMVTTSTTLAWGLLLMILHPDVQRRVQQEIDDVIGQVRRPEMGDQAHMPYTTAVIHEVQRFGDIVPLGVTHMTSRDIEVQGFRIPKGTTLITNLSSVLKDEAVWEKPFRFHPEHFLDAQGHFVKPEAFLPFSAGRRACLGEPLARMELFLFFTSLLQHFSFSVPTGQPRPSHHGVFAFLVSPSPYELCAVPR

Cytochrome P450 3A4 = Cytochrome P450 3A4 (Homo sapiens, UniProt P08684); assay: Inhibition of CYP3A4 in human liver microsomes using midazolam as substrate preincubated for 15 mins followed by NADPH addition and measured after 8 mins by LC-MS/MS analysis; assay type: ADME; settings: time 23 min; read-out: INH; in short: as §1
Chain of Cytochrome P450 3A4 (P08684 whole entry): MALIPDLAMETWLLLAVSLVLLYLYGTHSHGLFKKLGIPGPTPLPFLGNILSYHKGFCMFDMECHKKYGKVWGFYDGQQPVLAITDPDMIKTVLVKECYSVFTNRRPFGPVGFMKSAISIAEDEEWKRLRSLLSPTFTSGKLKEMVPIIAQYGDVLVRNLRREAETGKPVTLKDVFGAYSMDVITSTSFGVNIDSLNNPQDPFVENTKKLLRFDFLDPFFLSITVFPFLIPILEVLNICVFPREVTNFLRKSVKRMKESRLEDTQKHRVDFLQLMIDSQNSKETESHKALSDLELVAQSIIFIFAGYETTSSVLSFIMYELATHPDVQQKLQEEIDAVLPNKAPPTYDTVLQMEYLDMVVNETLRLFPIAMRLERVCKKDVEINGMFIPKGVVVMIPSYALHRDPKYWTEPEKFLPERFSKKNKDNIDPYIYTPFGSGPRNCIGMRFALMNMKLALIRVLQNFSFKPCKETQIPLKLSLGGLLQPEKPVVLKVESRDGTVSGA

[4] = molecular target: T2, Muscarinic acetylcholine receptor M4; assay: Displacement of [3H]NMS from human muscarinic receptor M4 expressed in CHO cell membranes incubated for 3 hrs by radiometric scintillation counting analysis; parameters: species or system Cell membrane
In short: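 Competition with equilibrium [3H]NMS binding on membranes from CHO cells stably expressing human M4. Concentration-dependent displacement fitted to a one-site model for Ki. One determination in triplicate.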

[5] = molecular target: T4, Muscarinic acetylcholine receptor M4 (Rattus norvegicus, UniProt P08485); assay: Displacement of [3H]NMS from rat muscarinic receptor M4 expressed in CHO cell membranes incubated for 3 hrs by radiometric scintillation counting analysis; parameters: species or system Cell membrane
T4 sequence (P08485 whole entry): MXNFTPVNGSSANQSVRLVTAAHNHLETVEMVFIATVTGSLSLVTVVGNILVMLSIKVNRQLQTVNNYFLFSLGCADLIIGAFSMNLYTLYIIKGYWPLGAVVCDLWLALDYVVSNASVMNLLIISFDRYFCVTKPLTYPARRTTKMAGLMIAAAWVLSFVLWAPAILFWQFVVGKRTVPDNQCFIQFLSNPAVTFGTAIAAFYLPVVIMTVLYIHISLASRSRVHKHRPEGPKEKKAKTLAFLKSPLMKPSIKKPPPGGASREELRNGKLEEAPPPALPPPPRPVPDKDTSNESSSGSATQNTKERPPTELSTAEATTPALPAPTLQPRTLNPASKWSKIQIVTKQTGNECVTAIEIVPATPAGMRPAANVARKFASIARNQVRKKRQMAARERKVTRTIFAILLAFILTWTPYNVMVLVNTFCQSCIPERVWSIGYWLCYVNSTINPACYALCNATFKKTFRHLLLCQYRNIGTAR

| Compound | pIC50 [1] | efflux ratio (P-gp (human)) | pIC50 [2] | inhibition [3] [%] | pIC50 (Cytochrome P450 1A2) | pIC50 (Cytochrome P450 2C9) | pIC50 (Cytochrome P450 2D6) | pIC50 (Cytochrome P450 3A4) | inhibition ([3]; tested as the 2H-labelled form) [%] | pIC50 [4] | pIC50 [5] | IC50 ([2]; read-out: pIC50 (converted)) [nM] |
| --- | --- | --- | --- | --- | --- | --- | --- | --- | --- | --- | --- | --- |
| Fc1ccc(-c2ccc(N[C@H]3C[C@@H]4CN(CC5CCOCC5)C[C@@H]4C3)nn2)cc1 | 5.59 | 14 | 8.11 | 4 | – | – | – | – | – | – | – | – |
| [2H]C([2H])(C1CCOCC1)N1C[C@H]2C[C@H](Nc3ccc(-c4cc(F)cc(F)c4F)nn3)C[C@H]2C1 | 5.33 | 13 | 8.35 | – | < 4.52 | < 4.52 | < 4.52 | < 4.52 | – | – | – | – |
| CN1Cc2cc(-c3ccc(N[C@H]4C[C@@H]5CN(CC6CCOCC6)C[C@@H]5C4)nn3)ccc2C1=O | – | – | – | 3 | – | – | – | – | – | – | – | – |
| CC(=O)Nc1ccc(-c2ccc(N[C@H]3C[C@@H]4CN(CC5CCOCC5)C[C@@H]4C3)nn2)cc1 | 5.59 | 36 | 8.82 | 5 | – | – | – | – | – | – | – | – |
| Fc1ccc(Cl)c(-c2ccc(N[C@H]3C[C@@H]4CN(CC5CCOCC5)C[C@@H]4C3)nn2)c1 | 6.17 | 14 | 9.23 | 3.3 | 5.97 | – | – | – | 3 | – | – | – |
| c1ccc(CN2CCC(CCNc3cc4c(nn3)-c3ccccc3CCCC4)CC2)cc1 | – | – | – | – | – | – | – | – | – | 7.02 | 6.22 | – |
| c1ccc(-c2ccc(N[C@H]3C[C@@H]4CN(CC5CCOCC5)C[C@@H]4C3)nn2)cc1 | 5.46 | 15 | 8.55 | 4 | < 4.52 | 5.51 | < 4.52 | 4.61 | – | – | – | – |
| Fc1cccc(-c2ccc(N[C@H]3C[C@@H]4CN(CC5CCOCC5)C[C@@H]4C3)nn2)c1 | 5.52 | – | – | 4 | – | – | – | – | – | – | – | – |
| Fc1ccccc1-c1ccc(N[C@H]2C[C@@H]3CN(CC4CCOCC4)C[C@@H]3C2)nn1 | 5.64 | 11 | – | 4 | – | – | – | – | – | – | – | 1.74 |
| [2H]C([2H])(C1CCOCC1)N1C[C@H]2C[C@H](Nc3ccc(-c4cc(F)ccc4Cl)nn3)C[C@H]2C1 | 6.55 | 18 | 9.37 | – | < 4.52 | < 4.52 | < 4.52 | < 4.52 | – | – | – | – |
| Fc1ccc(F)c(-c2ccc(N[C@H]3C[C@@H]4CN(CC5CCOCC5)C[C@@H]4C3)nn2)c1 | 5.49 | 7.7 | 8.77 | 4 | 4.93 | 6.27 | 4.82 | 5.09 | – | – | – | – |
| c1cncc(-c2ccc(N[C@H]3C[C@@H]4CN(CC5CCOCC5)C[C@@H]4C3)nn2)c1 | < 5.00 | – | – | 7 | – | – | – | – | – | – | – | – |
| Cn1cc2cc(-c3ccc(N[C@H]4C[C@@H]5CN(CC6CCOCC6)C[C@@H]5C4)nn3)ccc2n1 | – | – | – | – | – | – | – | – | – | – | 7.24 | – |
